Assay results from ChEMBL document CHEMBL3739268, “Structure activity relationships of 4-hydroxy-2-pyridones: A novel class of antituberculosis agents” (Eur J Med Chem, 2015).
Converted amounts (≈) assume the structure as drawn.

Tests used:
[1] = system: Mycobacterium tuberculosis; test: Antituberculosis activity against Mycobacterium tuberculosis H37Rv ATCC 27294 after 5 days; format: functional; conditions: H37Rv ATCC 27294, 120 h
[2] = system: Mycobacterium tuberculosis; test: Antituberculosis activity against Mycobacterium tuberculosis H37Rv infected in mouse assessed as log reduction of CFU in lung at 150 mg/kg qd for 7 days in a week for 3 weeks; format: functional
In short: (§1)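 Acute model: mice infected intranasally day 0 with 10³ H37Rv bacilli; oral dosing began one week post-infection, daily 7 days/week (3 or 4 weeks). Oral vehicle was 0.5% Tween 80/0.5% methyl cellulose for the 3-week study and MEPC (Capmul MCM/Cremophor-RH40/ethanol/pH 6.8 phosphate buffer) for the 4-week study. Lungs homogenized, serial-dilution plated on 7H11 agar for CFU; ethambutol positive control.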

Cytochrome P450 2C9 = Cytochrome P450 2C9 (Homo sapiens, UniProt P11712); test: Inhibition of CYP2C9 (unknown origin); format: ADME
[3] = Tmax in mouse at 50 mg/kg, po; format: ADME, organism-based; conditions: in vivo
Mus musculus [4] = test: Oral bioavailability in mouse at 50 mg/kg; format: ADME, organism-based; conditions: in vivo
Cytochrome P450 3A4 = Cytochrome P450 3A4 (Homo sapiens, UniProt P08684); test: Inhibition of CYP3A4 (unknown origin); format: ADME
[5] = Terminal half life in mouse at 5 mg/kg, iv; format: ADME, organism-based; conditions: in vivo, read-out: beta t1/2 (converted)
In short: (§2)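 Mice dosed i.v. at 5 mg/kg (1 mg/mL in 20% 1,2-propanediol, 10% solutol HS15, pH 7.0 buffer). Plasma sampled at 0.02, 0.25, 0.75, 1.5, 3, 8 and 24 h, three mice per time point. Analysed by LC/MS/MS with warfarin as internal standard. Noncompartmental analysis of mean concentration–time profiles.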

[6] = Intrinsic clearance in human liver microsomes; format: ADME; conditions: read-out: CLH
In short: (§3)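 Compound depletion in human, mouse or rat liver microsomes, quantified by LC/MS/MS. In vitro half-life and hepatic extraction ratio measured, and metabolic clearance predicted from these.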

[7] = Cytotoxicity against human HepG2 cells; format: cell-based
[8] = Intrinsic clearance in rat liver microsomes; format: ADME; conditions: read-out: CLH; in short: as §3
[9] = Volume of distribution at steady state in mouse at 5 mg/kg, iv; format: ADME, organism-based; conditions: in vivo, read-out: Vdss; in short: as §2
Mus musculus [10] = test: AUC in mouse at 50 mg/kg, po; format: ADME, organism-based; conditions: in vivo
[11] = Inhibition of Mycobacterium tuberculosis InhA
Cytochrome P450 2D6 = Cytochrome P450 2D6 (Homo sapiens, UniProt P10635); test: Inhibition of CYP2D6 (unknown origin); format: ADME
[12] = Solubility of the compound at pH 6.8 after 24 hrs by shake flask method; format: physicochemical; conditions: buffer
In short: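 High-throughput equilibrium shake-flask method. DMSO stock evaporated in filter vials, aqueous buffer added, shaken 24 h on an orbital shaker, then filtered with 30 min further shaking. Filtrate analysed by HPLC.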

[13] = Intrinsic clearance in mouse liver microsomes; format: ADME; conditions: read-out: CLH; in short: as §3
[14] = Cmax in mouse at 50 mg/kg, po; format: ADME, organism-based; parameters: dose 50 mg/kg, route oral; conditions: in vivo
[15] = Oral bioavailability in mouse at 25 mg/kg; format: ADME, organism-based; conditions: in vivo
[16] = system: Mycobacterium tuberculosis; test: Antituberculosis activity against Mycobacterium tuberculosis H37Rv infected in mouse assessed as log reduction of CFU in spleen at 100 mg/kg qd for 7 days in a week for 4 weeks; format: functional
In short: (§4)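 Mice infected intranasally with 10³ H37Rv bacilli on day 0; from one week post-infection dosed orally daily, 7 days/week for 4 weeks, in MEPC vehicle (Capmul MCM, Cremophor-RH40, ethanol, 50 mM phosphate pH 6.8). Bacterial load in spleen estimated as log CFU by serial-dilution plating on 7H11 agar; ethambutol positive control.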

[17] = system: Mycobacterium tuberculosis; test: Antituberculosis activity against Mycobacterium tuberculosis H37Rv infected in mouse assessed as log reduction of CFU in lung at 30 mg/kg qd for 7 days in a week for 4 weeks; format: functional; in short: as §1
[18] = Cmax in mouse at 25 mg/kg, po; format: ADME, organism-based; parameters: dose 25 mg/kg, route oral; conditions: in vivo
In short: (§5)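 Plasma sampled at 0.08–24 h, three mice per time point. Plasma extracted with acetonitrile/methanol/acetic acid and quantified by LC/MS/MS (LLOQ 1–3 ng/mL).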

[19] = Tmax in mouse at 25 mg/kg, po; format: ADME, organism-based; conditions: in vivo; in short: as §5
[20] = system: Mycobacterium tuberculosis; test: Antituberculosis activity against Mycobacterium tuberculosis H37Rv infected in mouse assessed as log reduction of CFU in lung at 100 mg/kg qd for 7 days in a week for 4 weeks; format: functional; in short: as §1
[21] = Plasma clearance in mouse at 5 mg/kg, iv; format: ADME, organism-based; in short: as §2
[22] = AUC in mouse at 25 mg/kg, po; format: ADME, organism-based; conditions: in vivo; in short: as §5
[23] = system: Mycobacterium tuberculosis; test: Antituberculosis activity against Mycobacterium tuberculosis H37Rv infected in mouse assessed as log reduction of CFU in spleen at 30 mg/kg qd for 7 days in a week for 4 weeks; format: functional; in short: as §4

Chain of Cytochrome P450 2D6 (P10635 whole entry): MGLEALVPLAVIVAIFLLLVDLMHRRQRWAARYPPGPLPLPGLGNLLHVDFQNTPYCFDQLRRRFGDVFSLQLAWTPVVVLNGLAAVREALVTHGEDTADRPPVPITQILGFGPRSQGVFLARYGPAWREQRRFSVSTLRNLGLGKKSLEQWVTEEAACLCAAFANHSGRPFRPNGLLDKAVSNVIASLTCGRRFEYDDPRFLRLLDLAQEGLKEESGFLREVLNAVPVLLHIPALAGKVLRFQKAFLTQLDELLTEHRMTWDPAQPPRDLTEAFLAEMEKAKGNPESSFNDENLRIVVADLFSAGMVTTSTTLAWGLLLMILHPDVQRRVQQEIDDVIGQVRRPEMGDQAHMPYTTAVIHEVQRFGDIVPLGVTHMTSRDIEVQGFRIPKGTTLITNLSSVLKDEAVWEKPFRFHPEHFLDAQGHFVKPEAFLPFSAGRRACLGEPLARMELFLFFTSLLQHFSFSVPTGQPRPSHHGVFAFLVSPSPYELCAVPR
Chain of Cytochrome P450 2C9 (P11712 whole entry): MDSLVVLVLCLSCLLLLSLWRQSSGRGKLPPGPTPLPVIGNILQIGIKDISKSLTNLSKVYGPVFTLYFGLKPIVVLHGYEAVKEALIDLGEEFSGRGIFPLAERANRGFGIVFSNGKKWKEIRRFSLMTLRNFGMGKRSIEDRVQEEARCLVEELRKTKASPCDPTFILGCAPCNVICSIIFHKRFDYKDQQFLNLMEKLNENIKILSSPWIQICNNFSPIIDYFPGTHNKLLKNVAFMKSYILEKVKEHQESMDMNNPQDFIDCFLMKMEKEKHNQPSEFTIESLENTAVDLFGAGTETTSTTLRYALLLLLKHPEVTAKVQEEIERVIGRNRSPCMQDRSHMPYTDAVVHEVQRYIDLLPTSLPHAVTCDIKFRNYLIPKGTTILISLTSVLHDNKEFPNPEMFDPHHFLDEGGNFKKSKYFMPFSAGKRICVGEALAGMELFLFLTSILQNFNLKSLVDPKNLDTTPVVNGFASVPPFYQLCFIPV
Chain of Cytochrome P450 3A4 (P08684 whole entry): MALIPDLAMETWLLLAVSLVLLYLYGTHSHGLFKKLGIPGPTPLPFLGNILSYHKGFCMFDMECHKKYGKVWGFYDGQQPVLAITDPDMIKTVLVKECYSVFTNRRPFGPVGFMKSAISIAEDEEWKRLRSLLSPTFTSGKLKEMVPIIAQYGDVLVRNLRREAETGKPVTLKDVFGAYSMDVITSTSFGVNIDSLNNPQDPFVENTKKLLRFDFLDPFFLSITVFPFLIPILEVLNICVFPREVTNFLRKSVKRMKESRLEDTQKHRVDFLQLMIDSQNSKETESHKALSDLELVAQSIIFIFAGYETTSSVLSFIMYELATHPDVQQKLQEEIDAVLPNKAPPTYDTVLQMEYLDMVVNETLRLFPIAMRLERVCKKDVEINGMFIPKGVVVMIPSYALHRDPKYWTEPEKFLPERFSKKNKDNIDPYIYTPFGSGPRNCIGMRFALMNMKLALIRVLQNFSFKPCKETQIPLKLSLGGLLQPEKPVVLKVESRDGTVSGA

| Compound | MIC50 [1] | solubility thermodynamic at 24 h [12] | further results |
| --- | --- | --- | --- |
| Oc1nc2ccccc2c(O)c1-c1ccccc1 | 13.2 µM (≈ 3.13 µg/mL) |  |  |
| CC(C)Cc1cc(O)c(-c2ccccc2)c(=O)[nH]1 | 1.54 µM (≈ 0.375 µg/mL) | 550 µM (≈ 134 µg/mL) | Activity [2]: 0.95 log10CFU; IC50 (Cytochrome P450 2C9): > 20 µM; Tmax [3]: 0.5 h; F (Mus musculus [4]): 55%; IC50 (Cytochrome P450 3A4): > 20 µM; half-life [5]: 1.21 h; microsomal CLint [6]: 20 µL/min/mg; CC50 [7]: > 20 µM; microsomal CLint [8]: 3.4 µL/min/mg; Vd [9]: 0.46 L/kg; AUC (Mus musculus [10]): 27.18 µM·h; IC50 [11]: 9.6 µM; IC50 (Cytochrome P450 2D6): > 20 µM; microsomal CLint [13]: 22 µL/min/mg; Cmax [14]: 13.2 µM |
| CC1(C)CCC(Cc2cc(O)c(-c3ccccc3)c(=O)[nH]2)CC1 | 0.05 µM (≈ 0.0156 µg/mL) | 25 µM (≈ 7.79 µg/mL) | bioavailability [15]: 66%; Activity [16]: 2.8 log10CFU; half-life [5]: 1.13 h; Activity [17]: 1 log10CFU; Cmax [18]: 13.7 µM; microsomal CLint [6]: 59 µL/min/mg; CC50 [7]: > 20 µM; Tmax [19]: 6 h; Activity [20]: 1.92 log10CFU; clearance [21]: 13.6 mL/min/kg; Vd [9]: 0.54 L/kg; IC50 [11]: 0.57 µM; AUC [22]: 65.8 µM·h; Activity [23]: 2.5 log10CFU; microsomal CLint [13]: 45 µL/min/mg |
| CC(C)Cc1nc(O)c(-c2ccccc2)c(=O)[nH]1 | > 20 µM |  |  |
| COc1nc(CC(C)C)cc(O)c1-c1ccccc1 | > 20 µM |  |  |
| CC(C)Cc1cc(O)c(-c2ccccc2)c(=O)n1C | 8.1 µM (≈ 2.08 µg/mL) |  |  |
| O=c1[nH]c(CC2CCC2)cc(O)c1-c1ccccc1 | 1.19 µM (≈ 0.304 µg/mL) | 280 µM (≈ 71.5 µg/mL) |  |
| CC(C)Cc1cc(NCc2ccccc2)c(-c2ccccc2)c(=O)[nH]1 | > 20 µM |  |  |
| COc1ccc(-c2c(O)cc(CC(C)C)[nH]c2=O)cc1 | > 20 µM |  |  |
| CC(C)CCc1cc(O)c(-c2ccccc2)c(=O)[nH]1 | 1.51 µM (≈ 0.389 µg/mL) | 128 µM (≈ 32.9 µg/mL) |  |
| O=c1[nH]c(Cc2ccncc2)cc(O)c1-c1ccccc1 | 6.8 µM (≈ 1.89 µg/mL) | > 1000 µM |  |
| CC(C)Cc1cc(O)c(-c2ccccc2)c(=O)n1Cc1ccccc1 | > 20 µM |  |  |
| CC(C)Cc1cc(O)c(-c2ccc(Cl)cc2)c(=O)[nH]1 | > 20 µM |  |  |
| CC(C)Cc1cc(O)c(-c2cccc(Cl)c2)c(=O)[nH]1 | 2.67 µM (≈ 0.742 µg/mL) |  |  |
| CC(C)Cc1cc(O)c(-c2ccccc2Cl)c(=O)[nH]1 | 3.32 µM (≈ 0.922 µg/mL) |  |  |
| CC(C)Cc1ccc(-c2ccccc2)c(=O)[nH]1 | > 20 µM |  |  |
| CC(C)Cc1cc(N)c(-c2ccccc2)c(=O)[nH]1 | > 20 µM |  |  |
| O=c1[nH]c(CC2CC2)cc(O)c1-c1ccccc1 | 4.53 µM (≈ 1.09 µg/mL) | 891 µM (≈ 215 µg/mL) |  |
| CC(C)Cc1cc(O)c(-c2ccc(F)cc2)c(=O)[nH]1 | 6.75 µM (≈ 1.76 µg/mL) |  |  |
| Cc1cc(O)c(-c2ccccc2)c(=O)[nH]1 | > 20 µM | > 1000 µM |  |
| CC(C)Cc1cc(NS(C)(=O)=O)c(-c2ccccc2)c(=O)[nH]1 | > 20 µM |  |  |

| Compound | MIC50 [1] | solubility thermodynamic at 24 h [12] | further results |
| --- | --- | --- | --- |
| CC(C)Cc1cc(O)c(-c2ccccn2)c(=O)[nH]1 | > 20 µM |  |  |
| CC(C)Cc1cc(O)c(-c2ccccc2)c(=O)n1C(C)C | > 20 µM |  |  |
| O=c1[nH]c(CC2CCOCC2)cc(O)c1-c1ccccc1 | 10.1 µM (≈ 2.88 µg/mL) | > 1000 µM |  |
| CC(C)Cc1cc(O)c(-c2cccnc2)c(=O)[nH]1 | > 20 µM |  |  |
| O=c1[nH]c(CC2CCCC2)cc(O)c1-c1ccccc1 | 0.92 µM (≈ 0.248 µg/mL) | 144 µM (≈ 38.8 µg/mL) |  |
| CC(C)Cc1cc(O)c(-c2ccncc2)c(=O)[nH]1 | > 20 µM |  |  |
| CN(C)Cc1cc(O)c(-c2ccccc2)c(=O)[nH]1 | > 20 µM | 671 µM (≈ 164 µg/mL) |  |
| O=c1[nH]c(Cc2ccccc2)cc(O)c1-c1ccccc1 | 1.4 µM (≈ 0.388 µg/mL) | 40 µM (≈ 11.1 µg/mL) |  |
| O=c1[nH]c(CC2CCC(F)(F)CC2)cc(O)c1-c1ccccc1 | 1.32 µM (≈ 0.422 µg/mL) | 104 µM (≈ 33.2 µg/mL) |  |
| CC(C)Cc1cc(O)c(-c2ccccc2F)c(=O)[nH]1 | 6.31 µM (≈ 1.65 µg/mL) |  |  |
| CC(C)Cc1cc(O)c(Cc2ccccc2)c(=O)[nH]1 | > 20 µM |  |  |
| COc1ccccc1-c1c(O)cc(CC(C)C)[nH]c1=O | > 20 µM |  |  |
| COc1cccc(-c2c(O)cc(CC(C)C)[nH]c2=O)c1 | > 20 µM |  |  |
| CC(C)Cc1cc(O)c(C2CCCCC2)c(=O)[nH]1 | > 20 µM |  |  |
| COc1cc(CC(C)C)[nH]c(=O)c1-c1ccccc1 | > 20 µM |  |  |
| CC(C)Cc1cc(O)c(-c2cccc(F)c2)c(=O)[nH]1 | 2.69 µM (≈ 0.703 µg/mL) |  |  |
| CC(C)Cc1cc(O)c(-c2ccccc2)c(=O)o1 | 13.8 µM (≈ 3.37 µg/mL) |  |  |
| O=c1[nH]c(CC2CCCCC2)cc(O)c1-c1ccccc1 | 0.16 µM (≈ 0.0453 µg/mL) | 24 µM (≈ 6.8 µg/mL) |  |
| COc1nc2ccc(Br)cc2cc1[C@@H](c1ccccc1)[C@@](O)(CCN(C)C)c1cccc2ccccc12 [BEDAQUILINE] | 0.05 µM (≈ 0.0278 µg/mL) |  |  |
| NNC(=O)c1ccncc1 [ISONIAZID] | 0.33 µM (≈ 0.0453 µg/mL) |  |  |
| O=[N+]([O-])c1cn2c(n1)OC[C@@H](OCc1ccc(OC(F)(F)F)cc1)C2 [PRETOMANID] | 0.4 µM (≈ 0.144 µg/mL) |  |  |
